Results from ChEMBL document CHEMBL3259808, “Optimization of antitrypanosomatid agents: identification of nonmutagenic drug candidates with in vivo activity” (J Med Chem, 2014).
Several values for one entry are separate records, joined by “and”; a condition that tells them apart may be missing. Equal values may be shown once.

How the values were obtained:
[1] = Selectivity index, ratio of IC50 for mouse J774.1 cells to IC50 for Trypanosoma cruzi Sylvio X-10 amastigotes; assay type: toxicity; settings: read-out: Ratio IC50
Summary of the method: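 J774.1 macrophages grown in DMEM with 10% heat-inactivated FCS and allowed to attach 48 h, then exposed 48 h at 37 °C to 12.5–400.0 μM. Triplicates. MTT 0.1 mg/mL for 3 h, read at 560 nm; IC50 by linear regression against the solvent control. SI = IC50 J774.1 / parasite IC50 (Sylvio X-10 amastigotes or Tulahuen 2 epimastigotes, the latter measured by A600 growth inhibition at day 5).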

[2] = tested on: Trypanosoma cruzi; experiment: Antitrypanosomal activity against Trypanosoma cruzi Sylvio X-10 amastigotes infected in African green monkey Vero cells assessed as eradication of amastigotes after 72 hrs by Giemsa staining-based assay; settings: vero
[3] = Selectivity index, ratio of IC50 for African green monkey Vero cells to IC50 for Trypanosoma cruzi Sylvio X-10 amastigotes; assay type: toxicity, cell-based; settings: read-out: Ratio IC50
Summary of the method: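 VERO cytotoxicity: cells exposed 48 h at 37 °C, 5% CO2 to serial dilutions from a maximum of 2000 μM (DMSO stocks; DMSO <0.1% control); growth inhibition read by MTT at 570 nm. Amastigote IC50: Sylvio X-10-infected VERO cells, five doses, infected cells counted among 300 (Giemsa), quadruplicate, three experiments, sigmoidal fit. SI = IC50 VERO / IC50 amastigote.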

[4] = tested on: Trypanosoma cruzi; experiment: Antitrypanosomal activity against Trypanosoma cruzi Tulahuen 2 epimastigotes assessed as growth inhibition after 5 days; assay type: functional, organism-based; settings: Trypanosoma cruzi, Tulahuen 2, 120 h
Summary of the method: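 Epimastigotes were grown axenically at 28 °C in BHI-tryptose with 5% FBS and seeded from a 5–7 day culture at 1 × 10⁶ cells/mL. Drug from a DMSO stock was added (final DMSO ≤0.4%; the control contained 0.4% DMSO). Duplicates were run. A600 was read at day 5, and % inhibition was calculated relative to day-0 and control readings. IC50 = concentration that halves the absorbance ratio.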

[5] = Selectivity index, ratio of IC50 for human RBC to IC50 for Trypanosoma cruzi Sylvio X-10 amastigotes
Summary of the method: (§1)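 Hemolysis: washed human erythrocytes (2% w/v in PBS) incubated 24 h at 37 °C with compound at final 50, 100 and 200 μM. Ten replicates per concentration. Hemoglobin release read at 405 nm against water lysis as 100%; amphotericin B 1.5 μM was the positive control. SI = IC50 red cells / parasite IC50 (Sylvio X-10 amastigotes or Tulahuen 2 epimastigotes).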

[6] = Selectivity index, ratio of IC50 for human RBC to IC50 for Trypanosoma cruzi Tulahuen 2 epimastigotes; summary of the method: as §1
[7] = Cytotoxicity against African green monkey Vero cells assessed as growth inhibition at 25 uM after 48 hrs by MTT assay relative to control; assay type: cell-based; settings: chlorocebus sabaeus, read-out: GI
Summary of the method: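 VERO cells were exposed to serial dilutions in fresh medium of compounds dissolved in DMSO, for 48 h at 37 °C in 5% CO₂. A DMSO (<0.1%) negative control was included. Growth inhibition was read by MTT at 570 nm; nifurtimox was the positive control.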

[8] = tested on: Salmonella typhimurium; experiment: Mutagenic activity in Salmonella typhimurium TA98 at 0.005 to 0.4 ug/plate by Ames test in presence of mouse liver S9 fraction; assay type: toxicity, organism-based; settings: salmonella enterica subsp. enterica serovar typhimurium
Summary of the method: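 Plate-incorporation Ames test on minimal glucose agar with 500 μL Aroclor-treated mouse liver S9 added. DMSO solutions were tested at five consecutive 3-fold dilutions from the highest non-toxic dose, in triplicate, with a DMSO negative control. Revertants were counted manually; a compound was scored mutagenic when revertants were at least twice the negative control for two or more consecutive doses.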

[9] = tested on: Salmonella typhimurium; experiment: Mutagenic activity in Salmonella typhimurium TA98 at 0.005 to 0.4 ug/plate by Ames test; assay type: toxicity, organism-based; settings: salmonella enterica subsp. enterica serovar typhimurium
Summary of the method: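 Direct plate incubation on minimal glucose agar (Vogel-Bonner E). Compound toxicity to the bacteria was checked first. DMSO solutions were tested at five consecutive 3-fold dilutions, starting from the highest non-toxic dose, in triplicate, without metabolic activation. DMSO served as negative control. Revertants were counted manually; mutagenic = revertants at least double the negative control at two or more consecutive doses.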

[10] = tested on: Trypanosoma cruzi; experiment: Antitrypanosomal activity against Trypanosoma cruzi Sylvio X-10 amastigotes infected in African green monkey Vero cells assessed as eradication of amastigotes after 72 hrs by Giemsa staining-based assay; settings: Sylvio X-10, Vero
[11] = tested on: Salmonella typhimurium; experiment: Mutagenic activity in Salmonella typhimurium TA98 at 3.1 to 250 ug/plate by Ames test in presence of mouse liver S9 fraction; assay type: toxicity, organism-based; settings: salmonella enterica subsp. enterica serovar typhimurium
Summary of the method: (§2)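 Ames plate-incorporation assay with S. typhimurium TA98 in Vogel-Bonner E minimal glucose agar. Toxicity toward the bacteria was checked first. DMSO solutions were run in triplicate at five consecutive third-dilutions, starting at the highest non-toxic dose. Positive controls were 4-nitro-o-phenylenediamine (20.0 μg/plate) and 2-aminofluorene (10.0 μg/plate); DMSO was the negative control. Revertants were counted manually. A compound was called mutagenic when revertants were at least twice the negative control at two or more consecutive doses.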

[12] = tested on: Trypanosoma cruzi; experiment: Antitrypanosomal activity against Trypanosoma cruzi Sylvio X-10 amastigotes infected in African green monkey Vero cells assessed as eradication of amastigotes after 5 days by Giemsa staining-based assay; assay type: functional, organism-based; settings: Sylvio X-10, Vero, 120 h
Summary of the method: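 VERO cells in RPMI 1640 with 10% hiFCS were allowed to adhere for 24 h at 37 °C in 5% CO₂, then infected with tissue-derived trypomastigotes at 10:1. Free parasites were washed off after 24 h, and cultures were treated at five compound doses (text gives 72 h / 5 days). Cultures were methanol-fixed and Giemsa-stained, and infected cells were counted among 300. Quadruplicates were run in three independent experiments. IC50/IC90 were obtained by sigmoidal regression.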

[13] = tested on: Salmonella typhimurium; experiment: Mutagenic activity in Salmonella typhimurium TA98 at 3.1 to 250 ug/plate by Ames test; assay type: toxicity, organism-based; settings: salmonella enterica subsp. enterica serovar typhimurium; summary of the method: as §2
[14] = tested on: Salmonella typhimurium; experiment: Mutagenic activity in Salmonella typhimurium TA98 at 0.04 to 4 ug/plate by Ames test; assay type: toxicity, organism-based; settings: salmonella enterica subsp. enterica serovar typhimurium; summary of the method: as §2
[15] = tested on: Salmonella typhimurium; experiment: Mutagenic activity in Salmonella typhimurium TA98 at 0.04 to 4 ug/plate by Ames test in presence of mouse liver S9 fraction; assay type: toxicity, organism-based; settings: salmonella enterica subsp. enterica serovar typhimurium; summary of the method: as §2

CC1CS(=O)(=O)CCN1/N=C/c1ccc([N+](=O)[O-])o1 (centres undefined) [NIFURTIMOX]
selectivity ratio [1]: 200 | IC50 [2]: 0.45 µM and 2.4 µM | selectivity ratio [3]: 200 | IC50 [4]: 8 µM | Ratio IC50 [5]: 150

CC(=O)N(C1=NN(C(C)=O)C(c2ccc([N+](=O)[O-])s2)S1)c1ccccc1 (centres undefined)
Ratio IC50 [6]: 3 | inhibition at 48 h, 25 µM [7]: > 50% | Activity [8]: Non-toxic | Activity [9]: Toxic | IC50 [4]: 2.9 µM

Br.C=CCn1c(-c2ccc(Cl)cc2)cs\c1=N/N=C/C=C/C=C/c1cccs1
IC90 [10]: > 25 µM | Activity [11]: Non-toxic | IC50 [12]: > 25 µM | Activity [13]: Non-toxic | IC50 [4]: 11 µM

C=CCn1c(C)cs/c1=N\N=C\c1ccc([N+](=O)[O-])s1
IC50 [12]: 10.5 µM | Activity [8]: Non-toxic | Activity [9]: Non-toxic | IC50 [4]: 10 µM

C=CCn1c(-c2ccc(N)cc2)cs\c1=N/N=C/C=C/c1ccco1
Activity [14]: Non-toxic | Activity [15]: Non-toxic | IC50 [4]: 9 µM

O=[N+]([O-])c1ccc(/C=N/N=c2\[nH]c(-c3ccc(Cl)cc3)cs2)s1
inhibition at 48 h, 25 µM [7]: > 50% | IC50 [4]: 4.9 µM

C=CCn1c(-c2ccc([N+](=O)[O-])cc2)cs\c1=N/N=C/C=C/c1ccc([N+](=O)[O-])s1
Activity [14]: Toxic | IC50 [12]: 8.2 µM | Activity [15]: Toxic | selectivity ratio [3]: 13 | IC50 [4]: 3.3 µM
